KCNQ1 inh: inhibitors of human KCNQ1 channel, primary screen, cell-based, thallium flux, high-throughput; 1.3% of 310,000 active; CHO-K1 KCNQ1, FluxOR thallium flux fluorescence; active compounds read high; AID 2642, 2010; Potassium voltage-gated channel subfamily KQT member 1 (Homo sapiens), P51787; B-score at 10 µM;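 active = compounds whose thallium flux B-score, printed positive for inhibition, exceeds three library SD while starting fluorescence stays within three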;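 also: channel opened by potassium depolarization with thallium stimulus after 20 min compound exposure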
KCNK3 block: human KCNK3 channel inhibitors, primary screen, CHO cells, FluxOR thallium flux, B-score. Potassium channel subfamily K member 3 (Homo sapiens), O14649. FluxOR fluorescence; active compounds read low. B-score at 10 µM. 0.84% of 340,000 active;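 active = B-score under library mean minus 4 SD, starting fluorescence ratio at most library mean plus 5 SD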;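 also: more negative B-score means stronger inhibition of thallium flux through KCNK3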
KCNQ1 pot: potentiators or activators of KCNQ1 channel, primary screen, cell-based, thallium flux, high-throughput; Potassium voltage-gated channel subfamily KQT member 1 (Homo sapiens), P51787; CHO-K1 KCNQ1, thallium flux FluxOR fluorescence; active compounds read high; B-score at 10 µM; 0.35% of 310,000 active; AID 2648, 2010;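 active = fluorescence ratio B-score, a plate-corrected score, at least three library SD, with initial intensity B-score within 5 SD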
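Material: CHO-K1 cells stably expressing KCNQ1. Medium: assay buffer for compound exposure, DMSO matched across wells. Reagent: K+/Tl+ depolarizing stimulus. Compound dosing: single-concentration screen. Times: 37 °C overnight plating, 90-min dark dye load, 20-min compound pretreatment. Technique: FluxOR Tl+ flux fluorescence.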
hERG rescue: hERG rescue from dofetilide block, primary screen, cell-based, CHO-hERG, FluxOR thallium flux, dofetilide IC70; Voltage-gated inwardly rectifying potassium channel KCNH2 (Homo sapiens), Q12809; dofetilide IC70 present; activation (rescue from dofetilide block), less the hit threshold, % at 10 µM; 0.51% of 310,000 active;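 active = activation above the mean of controls blocked by dofetilide plus 5 SD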;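 also: thallium influx through hERG after potassium depolarization seen as dye fluorescence rise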
Kir21 block: inhibitors of mouse Kir2.1 inward-rectifier potassium channel | HEK293-Kir2.1, FluxOR thallium flux fluorescence; active compounds read low | B-score at 10 µM | AID 1672, 2009 | 0.85% of 310,000 active | Inward rectifier potassium channel 2 (Mus musculus), P35561;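 active = fluorescence ratio B-score at or below minus 3 SD of library scores, with starting-brightness B-score within 2 SD, cut at about -4.2 in these data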;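 also: channel flux triggered by added potassium and thallium sulfate stimulus; B-score of peak minus minimum fluorescence over baseline after thallium stimulus; more negative B-score means stronger Kir2.1 block with less thallium influx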
Target sequence (P35561 whole entry, looked up): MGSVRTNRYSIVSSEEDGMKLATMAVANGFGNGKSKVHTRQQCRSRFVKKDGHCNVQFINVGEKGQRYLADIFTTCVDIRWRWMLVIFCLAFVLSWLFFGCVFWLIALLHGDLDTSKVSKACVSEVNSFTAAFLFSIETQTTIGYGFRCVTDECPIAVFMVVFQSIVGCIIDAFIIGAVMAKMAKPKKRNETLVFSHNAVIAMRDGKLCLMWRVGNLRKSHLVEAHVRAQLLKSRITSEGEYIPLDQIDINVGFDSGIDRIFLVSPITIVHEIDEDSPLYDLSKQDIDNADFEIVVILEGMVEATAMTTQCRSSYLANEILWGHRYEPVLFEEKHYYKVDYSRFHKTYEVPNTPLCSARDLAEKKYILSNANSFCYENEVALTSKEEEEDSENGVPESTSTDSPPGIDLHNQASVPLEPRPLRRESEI
KCNK9 inh: KCNK9 potassium channel inhibitors, primary screen, HEK293 cells, thallium flux; Potassium channel subfamily K member 9 (Homo sapiens), Q9NPC2; FluxOR thallium flux fluorescence; active compounds read low; B-score at 10 µM; 1.2% of 310,000 active; AID 488922, 2010;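 active = ratio B-score over 3 SD below the library mean, with starting fluorescence within 5 SD of its mean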;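 also: negative B-score means less thallium flux so channel inhibition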
KCNQ1 block val: KCNQ1 potassium channel inhibitors, confirmation, cell-based, Tl flux, duplicate; shares compounds with KCNQ1 inh; KCNQ1 cell line, FluxOR thallium flux fluorescence; inhibition, % at 10 µM; 93% of 1,600 active; AID 588353, 2011;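 active = primary screen active, with duplicate mean exceeding buffer control mean plus 3 SD of buffer wells, cut at about 28% in these data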
CHO Tl flux: thallium flux effects in parental CHO cells, counter-screen for KCNQ1 inhibitor project, cell-based, Tl flux; shares compounds with KCNQ1 inh; parental CHO-K1, FluxOR thallium flux fluorescence ratio; active compounds read low; zero means no signal rise above baseline; fluorescence ratio (Tl flux) at 10 µM; 21% of 1,600 active;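 active = mean of duplicate thallium-flux fluorescence ratios in parental host cells more than 5 SD below the buffer control mean, cut at about 0.38 in these data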;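 also: ratio is peak minus minimum fluorescence divided by baseline fluorescence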
KCNQ1 APC inh: KCNQ1 channel inhibitors, confirmation, orthogonal assay, cell-based, automated electrophysiology; calls only at 10 µM; 20% of 490 active; KCNQ1-CHO cells, automated patch clamp current; shares compounds with KCNQ1 inh;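 active = KCNQ1 current drop exceeding 3 SD of negative control wells, seen in both duplicate runs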;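 also: steady state current during a 2 s step from -80 to +40 mV; negative values mean current inhibition and positive values mean potentiation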
KCNQ2 spec: KCNQ2 channel inhibition, selectivity assay for KCNQ1 inhibitor project, cell-based. shares compounds with KCNQ1 inh. 71% of 1,600 active. AID 651746, 2012. KCNQ2 cells, FluxOR thallium flux fluorescence. inhibition, % at 10 µM;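 active = mean percent inhibition of the KCNQ2 thallium signal more than 5 SD above the buffer-only control wells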;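 also: KCNQ2 expressed in CHO cells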
KCNQ1 KCNE1 spec: KCNQ1/KCNE1 channel inhibition, selectivity assay for KCNQ1 inhibitor project, CHO-K1 cells, thallium flux, FluxOR | 77% of 1,600 active | inhibition, % at 10 µM | FluxOR thallium flux fluorescence | shares compounds with KCNQ1 inh;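 active = mean percent inhibition of duplicate wells above the buffer-only control mean plus 3 SD of those controls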
Hits are given with their value; – = inactive; · = no result given; + = active, no number. Hits are enriched below; roughly 3.7% of the tested compounds scored in any of these assays.

SMILES	KCNQ1 inh	KCNK3 block	KCNQ1 pot	hERG rescue	Kir21 block	KCNK9 inh	KCNQ1 block val	CHO Tl flux	KCNQ2 spec	KCNQ1 KCNE1 spec	others
Cc1cc(/C=C2/SC(=S)N(c3ccc([N+](=O)[O-])cc3)C2=O)c(C)n1-c1cccnc1	16	–	–	–	–	–	124	–	75%	102%	KCNQ1 APC inh=–
O=C(c1ccco1)N1CCC(c2nc(-c3ccccc3Cl)no2)CC1	–	–	–	–	–	–	·	·	·	·
COc1cc(OC)cc(C(=O)Nc2nc(CC(=O)NCCc3ccccc3)cs2)c1	15	–	–	–	–	–	48	–	111%	103%
CCn1c(SCC(=O)NC2CCCC2)nnc1-c1cccnc1	–	–	–	–	–	–	·	·	·	·
O=C(Nc1cccc(N=Cc2cc(Br)cc(Br)c2O)c1)c1ccco1	–	–	–	–	–	–	·	·	·	·
Cc1ccc(CNC(=O)CN(C)S(=O)(=O)c2cccc3cccnc23)cc1	–	–	–	–	–	–	·	·	·	·
CCOC(=O)c1c(S(=O)(=O)N2CCN(Cc3ccccc3)CC2)c(C)n(C)c1C	–	–	–	–	–	–	·	·	·	·
CCCc1cc(C(=O)Nc2ccc(C(=O)c3ccc(F)cc3)cc2)n(C)n1	6	-12	–	–	–	–	+	–	137%	+
CCc1ccc(NC(=O)c2cnc(N3CCN(c4ccccn4)CC3)c3ccccc23)cc1	8	–	–	–	–	–	89	0.37	104%	141%
CCN(CC)C(=O)C1CCCN(c2ccc([N+](=O)[O-])cc2/C=N/NC(=O)c2cccc([N+](=O)[O-])c2)C1 (stereo not drawn)	–	–	–	–	–	–	·	·	·	·
CC(O)(CS(=O)(=O)Cc1ccccc1)c1ccccc1 (stereo not drawn)	–	–	–	–	–	–	·	·	·	·
CCOC(=O)C1=C(C)N(C)C(C)=C(C(=O)OCC)C1c1ccc(C(=O)OC)cc1	6	–	–	–	–	–	105.5	0.303	114.7%	151.0%
Cc1cccc(NC(=O)c2cc(-c3ccc(C)s3)nc3ccccc23)n1	6	–	–	–	–	-7.2	92	–	98%	149%	KCNQ1 APC inh=–
O=C(Nc1ccccc1)Nc1ccc(Cl)c(S(=O)(=O)N2CCOCC2)c1	11	–	–	–	–	–	–	–	–	–
Cc1cc(C)cc(NC(=O)C2CCN(S(=O)(=O)c3ccc4c(c3)NC(=O)C(C)S4)CC2)c1 (stereo not drawn)	7	–	–	–	–	–	116	–	98%	131%	KCNQ1 APC inh=–
CC(=O)Nc1ccc(CN2CCCC(C(=O)c3cccc(C(F)(F)F)c3)C2)cc1 (stereo not drawn)	–	–	–	–	–	–	·	·	·	·
O=C(Nc1ccccc1N1CCCCC1)C1CCN(S(=O)(=O)c2ccccc2C(F)(F)F)CC1	11	–	–	–	–	–	64	–	101%	82%
Cc1cccc(-n2c(=S)[nH]c3c(oc4ccccc43)c2=O)c1	–	–	–	–	–	–	·	·	·	·

Screens as filed in PubChem BioAssay.
